Test results reported in ChEMBL document CHEMBL2203022, “Design, synthesis and antimicrobial evaluation of novel 1-benzyl 2-butyl-4-chloroimidazole embodied 4-azafluorenones via molecular hybridization approach” (2012).

Columns and labels:
Assay type in all cases: functional
Pseudomonas aeruginosa = experiment: Antibacterial activity against Pseudomonas aeruginosa MTCC 2453 at 10 ug per disk after 24 hrs by disc diffusion method; details: MTCC 2453, 24 h, read-out: DIZ
How it was run: (§1)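 Standard 0.5 McFarland inoculum spread evenly over nutrient agar plates with a sterile L-shaped glass spreader. Plates incubated 24 h at 37 °C. Gentamicin as reference standard. Read-out: zone of inhibition in mm, measured in triplicate and compared with control and standard.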

Escherichia coli = experiment: Antibacterial activity against Escherichia coli MTCC 1573 at 10 ug per disk after 24 hrs by disc diffusion method; details: MTCC 1573, 24 h, read-out: DIZ; how it was run: as §1
Bacillus subtilis = experiment: Antibacterial activity against Bacillus subtilis MTCC 121 at 10 ug per disk after 24 hrs by disc diffusion method; details: for zone of inhibition at 10 µg/disc: MTCC 121, 24 h, read-out: DIZ; how it was run: as §1
Aspergillus flavus = experiment: Antifungal activity against Aspergillus flavus MTCC 8188 at 10 ug per disk after 2 to 3 days by disc diffusion method; details: for zone of inhibition at 10 µg/disc: read-out: DIZ
How it was run: (§2)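 Fungal inoculum: a loopful of each strain suspended in saline, spread evenly on yeast extract potato dextrose agar with a sterile glass spreader. Sterile 5 mm discs loaded with test compound in DMSO placed on the agar. Plates incubated 2–3 days at room temperature. Nystatin as reference standard. Zones of inhibition measured and compared with control and standard.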

Staphylococcus aureus = experiment: Antibacterial activity against Staphylococcus aureus MTCC 1430 at 10 ug per disk after 24 hrs by disc diffusion method; details: MTCC 1430, 24 h, read-out: DIZ; how it was run: as §1
Candida albicans = experiment: Antifungal activity against Candida albicans MTCC 7253 at 10 ug per disk after 2 to 3 days by disc diffusion method; details: read-out: DIZ; how it was run: as §2
Klebsiella pneumoniae = experiment: Antibacterial activity against Klebsiella pneumoniae MTCC 618 at 10 ug per disk after 24 hrs by disc diffusion method; details: for zone of inhibition at 10 µg/disc: MTCC 618, 24 h, read-out: DIZ; how it was run: as §1

Compound	zone of inhibition at 10 µg/disc (Pseudomonas aeruginosa) [mm]	zone of inhibition at 10 µg/disc (Escherichia coli) [mm]	zone of inhibition at 10 µg/disc (Bacillus subtilis) [mm]	zone of inhibition at 10 µg/disc (Aspergillus flavus) [mm]	zone of inhibition at 10 µg/disc (Staphylococcus aureus) [mm]	zone of inhibition at 10 µg/disc (Candida albicans) [mm]	zone of inhibition at 10 µg/disc (Klebsiella pneumoniae) [mm]	inhibition zone (IZ) (Aspergillus flavus) [mm]	inhibition zone (IZ) (Bacillus subtilis) [mm]	inhibition zone (IZ) (Klebsiella pneumoniae) [mm]
CCCCc1nc(Cl)c(-c2cc(-c3ccco3)nc3c2C(=O)c2ccccc2-3)n1Cc1ccccc1	14	8	8	10	15	13	15	–	–	–
CCCCc1nc(Cl)c(-c2cc(-c3ccc(Br)cc3)nc3c2C(=O)c2ccccc2-3)n1Cc1ccccc1	6	9	9	7	12	10	12	–	–	–
CCCCc1nc(Cl)c(-c2cc(-c3ccc4ccccc4c3)nc3c2C(=O)c2ccccc2-3)n1Cc1ccccc1	13	8	9	6	12	10	12	–	–	–
NYSTATIN	–	–	–	–	–	–	–	9	–	–
CCCCc1nc(Cl)c(-c2cc(-c3ccc4oc5ccccc5c4c3)nc3c2C(=O)c2ccccc2-3)n1Cc1ccccc1	13	9	9	7	11	10	13	–	–	–
GENTAMICIN	–	–	–	–	–	–	–	–	14	19
CCCCc1nc(Cl)c(-c2cc(-c3cn(S(=O)(=O)c4ccc(C)cc4)c4ccccc34)nc3c2C(=O)c2ccccc2-3)n1Cc1ccccc1	7	8	7	11	10	13	12	–	–	–
CCCCc1nc(Cl)c(-c2cc(-c3cc(OC)c(OC)c(OC)c3)nc3c2C(=O)c2ccccc2-3)n1Cc1ccccc1	7	9	9	6	12	10	11	–	–	–
CCCCc1nc(Cl)c(-c2cc(-c3ccc4sc5ccccc5c4c3)nc3c2C(=O)c2ccccc2-3)n1Cc1ccccc1	7	8	9	10	12	14	11	–	–	–
CCCCc1nc(Cl)c(-c2cc(-c3cccc4ccccc34)nc3c2C(=O)c2ccccc2-3)n1Cc1ccccc1	6	9	10	5	12	12	12	–	–	–
CCCCc1nc(Cl)c(-c2cc(-c3ccc(Br)s3)nc3c2C(=O)c2ccccc2-3)n1Cc1ccccc1	13	8	9	7	12	9	12	–	–	–
CCCCc1nc(Cl)c(-c2cc(-c3cccs3)nc3c2C(=O)c2ccccc2-3)n1Cc1ccccc1	11	9	10	5	10	10	10	–	–	–
CCCCc1nc(Cl)c(-c2cc(-c3ccc([N+](=O)[O-])cc3)nc3c2C(=O)c2ccccc2-3)n1Cc1ccccc1	10	8	10	6	10	11	10	–	–	–
CCCCc1nc(Cl)c(-c2cc(-c3ccc(OC)cc3)nc3c2C(=O)c2ccccc2-3)n1Cc1ccccc1	9	8	9	6	10	12	11	–	–	–
CCCCc1nc(Cl)c(-c2cc(-c3cccc(Br)n3)nc3c2C(=O)c2ccccc2-3)n1Cc1ccccc1	12	9	8	9	12	11	9	–	–	–
CCCCc1nc(Cl)c(-c2cc(-c3ccc(C)cc3)nc3c2C(=O)c2ccccc2-3)n1Cc1ccccc1	8	9	8	7	10	10	11	–	–	–
CCCCc1nc(Cl)c(-c2cc(-c3ccccc3)nc3c2C(=O)c2ccccc2-3)n1Cc1ccccc1	10	9	8	8	12	10	11	–	–	–
